According to ChEMBL document CHEMBL3763156, “Imidazole-based pinanamine derivatives: Discovery of dual inhibitors of the wild-type and drug-resistant mutant of the influenza A virus” (Eur J Med Chem, 2016):

Experiments:
Influenza A virus [1] = experiment: Antiviral activity against amantadine-resistant Influenza A virus A/WSN/33(H1N1) expressing M2 S31N mutant ion channel infected in MDCK cells assessed as protection against virus induced cytopathic effect after 48 hrs by microscopic analysis; format: functional, organism-based, A/WSN/1933(H1N1)
Outline: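 MDCK cells were grown 24 h to a confluent monolayer and rinsed twice. They were infected with 100 TCID50 virus for 2 h at 37 °C in 5% CO2, and the inoculum was removed. Serial two-fold compound dilutions in DMEM with 1.5 µg/mL trypsin were added for 48 h at 34 °C in 5% CO2. CPE percentage was scored microscopically. IC50 came from non-linear regression, as the mean of 2–3 determinations.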

[2] = tested on: Matrix protein 2 (Influenza A virus (A/Udorn/307/1972(H3N2))), P0DOF8 [S31N]; experiment: Inhibition of Influenza A virus M2 S31N mutant ion channel expressed in Xenopus oocytes at 100 uM after 2 mins by two-electrode voltage clamp assay; format: cell-based
Outline: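 A/M2 channel (S31N for line 7, wild type for line 9) was expressed in Xenopus oocytes and recorded by two-electrode voltage clamp. Compound was applied at 100 µM, and the percentage inhibition of channel current was taken after 2 min. Values are mean ± SD.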

[3] = tested on: Matrix protein 2 (Influenza A virus (A/Udorn/307/1972(H3N2))), P0DOF8 [S31N]; experiment: Inhibition of Influenza A virus M2 S31N mutant ion channel expressed in 293Trex cells at 100 uM after 2 mins by patch clamp assay; format: cell-based
Influenza A virus [4] = experiment: Antiviral activity against amantadine-resistant Influenza A virus A/WSN/33(H1N1) expressing M2 S31N mutant ion channel infected in MDCK cells assessed as cell viability after 48 hrs by MTT assay; format: functional, organism-based, A/WSN/1933(H1N1)
Outline: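 Infected MDCK cells were given compound for 48 h, and the CPE-based result was confirmed by MTT viability. MTT was added from a 5 mg/mL stock for 4 h at 37 °C, stopped with DMSO, and read as absorbance at 490 nm. The 50% effective concentration was calculated by the Reed–Muench method, as the mean of 2–3 determinations.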

CCc1ncc(CN[C@@H]2C[C@@H]3C[C@H]([C@H]2C)C3(C)C)[nH]1
IC50 (Influenza A virus [1]; read-out: IC50): 9.5 µM

NC12CC3CC(CC(C3)C1)C2 [AMANTADINE]
IC50 (Influenza A virus [1]; read-out: IC50): 337 µM
inhibition [2]: 24.3%

C[C@@H]1[C@H]2C[C@@H](C[C@H]1NCc1cnc(C3CC3)[nH]1)C2(C)C
IC50 (Influenza A virus [1]; read-out: IC50): 29.4 µM

CCc1nc[nH]c1CN[C@@H]1C[C@@H]2C[C@H]([C@H]1C)C2(C)C
IC50 (Influenza A virus [1]): Not Active

Cc1nc[nH]c1CN[C@@H]1C[C@@H]2C[C@H]([C@H]1C)C2(C)C
IC50 (Influenza A virus [1]; read-out: IC50): 95.5 µM
inhibition [3]: 27%

C[C@@H]1[C@H]2C[C@@H](C[C@H]1NCc1[nH]cnc1C1CC1)C2(C)C
IC50 (Influenza A virus [1]): Not Active

C[C@@H]1[C@H]2C[C@@H](C[C@H]1NCc1cncn1C)C2(C)C
IC50 (Influenza A virus [1]): Not Active

C[C@@H]1[C@H]2C[C@@H](C[C@H]1NCc1cnc(C3CCCC3)[nH]1)C2(C)C
IC50 (Influenza A virus [1]): Not Active

CC(C)Cc1ncc(CN[C@@H]2C[C@@H]3C[C@H]([C@H]2C)C3(C)C)[nH]1
IC50 (Influenza A virus [1]; read-out: IC50): 8.9 µM
IC50 (Influenza A virus [4]): 18.6 µM

CCCCc1ncc(CN[C@@H]2C[C@@H]3C[C@H]([C@H]2C)C3(C)C)[nH]1
IC50 (Influenza A virus [1]): Not Active

C[C@@H]1[C@H]2C[C@@H](C[C@H]1NCc1cnc(-c3cccs3)[nH]1)C2(C)C
IC50 (Influenza A virus [1]): Not Active

CCCc1nc(C(C)C)[nH]c1CN[C@@H]1C[C@@H]2C[C@H]([C@H]1C)C2(C)C
IC50 (Influenza A virus [1]; read-out: IC50): 8.8 µM
IC50 (Influenza A virus [4]): 11.3 µM

C[C@@H]1[C@H]2C[C@@H](C[C@H]1NCc1cnc(-c3ccccc3)[nH]1)C2(C)C
IC50 (Influenza A virus [1]; read-out: IC50): 9 µM
IC50 (Influenza A virus [4]): 11 µM

Cc1nc(C(C)C)[nH]c1CN[C@@H]1C[C@@H]2C[C@H]([C@H]1C)C2(C)C
IC50 (Influenza A virus [1]): Not Active

CCCc1nc(-c2ccccc2)[nH]c1CN[C@@H]1C[C@@H]2C[C@H]([C@H]1C)C2(C)C
IC50 (Influenza A virus [1]; read-out: IC50): 12.3 µM
IC50 (Influenza A virus [4]): 16.1 µM

CCc1nc(C)c(CN[C@@H]2C[C@@H]3C[C@H]([C@H]2C)C3(C)C)[nH]1
IC50 (Influenza A virus [1]): Not Active
inhibition [2]: 1.73%

CCCc1nc(C2CC2)[nH]c1CN[C@@H]1C[C@@H]2C[C@H]([C@H]1C)C2(C)C
IC50 (Influenza A virus [1]; read-out: IC50): 7.3 µM
IC50 (Influenza A virus [4]): 9.7 µM

C[C@@H]1[C@H]2C[C@@H](C[C@H]1NCc1[nH]cnc1C(C)(C)C)C2(C)C
IC50 (Influenza A virus [1]): Not Active

Cc1nc(C2CC2)[nH]c1CN[C@@H]1C[C@@H]2C[C@H]([C@H]1C)C2(C)C
IC50 (Influenza A virus [1]; read-out: IC50): 9.4 µM
IC50 (Influenza A virus [4]): 21.4 µM

CC(C)c1ncc(CN[C@@H]2C[C@@H]3C[C@H]([C@H]2C)C3(C)C)[nH]1
IC50 (Influenza A virus [1]): Not Active

C[C@@H]1[C@H]2C[C@@H](C[C@H]1NCc1cnc(C(C)(C)C)[nH]1)C2(C)C
IC50 (Influenza A virus [1]; read-out: IC50): 9.7 µM
IC50 (Influenza A virus [4]): 11.6 µM

CCCc1nc[nH]c1CN[C@@H]1C[C@@H]2C[C@H]([C@H]1C)C2(C)C
IC50 (Influenza A virus [1]; read-out: IC50): 3.4 µM
IC50 (Influenza A virus [4]): 7.3 µM
inhibition [2]: 3.47%

C[C@@H]1[C@H]2C[C@@H](C[C@H]1NCc1cnc(C3CCCCC3)[nH]1)C2(C)C
IC50 (Influenza A virus [1]): Not Active

Cc1ncc(CN[C@@H]2C[C@@H]3C[C@H]([C@H]2C)C3(C)C)[nH]1
IC50 (Influenza A virus [1]): Not Active

C[C@@H]1[C@H]2C[C@@H](C[C@H]1NCc1[nH]cnc1-c1ccccc1)C2(C)C
IC50 (Influenza A virus [1]): Not Active
